Reference: paper PMC6247064 (Cancer Science, 2018)
Where “and” joins values, the source holds several entries; their conditions need not be identical. Equal entries are not always repeated.

Columns and labels:
[1] = Phase 1 study: noncompartmental plasma pharmacokinetics; assay type: in vivo, human; conditions: for C av,72 (average plasma concentration over 72 h): geometric mean (CV%)
In short: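 The test compound was given as a 1-h IV infusion at 80 or 105 mg/m2 every 14 days. Plasma levels were measured by validated LC/MS/MS and analysed noncompartmentally. C av,72 is the mean plasma concentration over 72 h after infusion. Accumulation ratio is cycle 2 day 1 AUC(0-24) divided by cycle 1 day 1 AUC(0-24). Values are geometric means.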

advanced solid tumors = test: Phase 1 study: antitumor activity by RECIST version 1.1; assay type: in vivo, human
In short: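 Adults with advanced solid tumors received the test compound at 80 or 105 mg/m2 by IV infusion on day 1 of each 14-day cycle. Tumors were measured by CT or MRI and scored with RECIST 1.1. Best overall response was the best response recorded from the start of treatment until disease progression. Patients counted if they had baseline and post-baseline tumor measurements.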

## COc1cccc(OCCCN)c1-c1cc(Nc2cnc(C#N)cn2)n[nH]1 [Prexasertib]
[1]; 80 mg/m^2 1-h IV infusion, Cycle 1, day 1, N 6
  C av,72 (average plasma concentration over 72 h): 23.1 (22) ng/mL
[1]; 80 mg/m^2 1-h IV infusion, Cycle 2, day 1, N 4
  C av,72 (average plasma concentration over 72 h): 24.8 (16) ng/mL
[1]; 105 mg/m^2 1-h IV infusion, Cycle 1, day 1, N 6
  C av,72 (average plasma concentration over 72 h): 30.0 (13) ng/mL
[1]; 105 mg/m^2 1-h IV infusion, Cycle 2, day 1, N 3
  C av,72 (average plasma concentration over 72 h): 31.5 (22) ng/mL
[1]; both treatment groups
  Intercycle accumulation between cycle 1 and cycle 2: no intercycle accumulation
Advanced solid tumors; 80 mg/m^2, two patients with BOR of stable disease
  Maximum tumor shrinkage from baseline, individual patients with esophageal SCC: 20% and 13%
Advanced solid tumors; 80 mg/m^2 group, 2 of 6 patients
  BOR progressive disease: 33.3%
Advanced solid tumors; 80 mg/m^2 group, 4 of 6 patients
  BOR stable disease: 66.7%
Advanced solid tumors; 105 mg/m^2 group, 1 of 5 evaluable patients
  BOR progressive disease: 20.0%
Advanced solid tumors; 105 mg/m^2 group, 4 of 5 evaluable patients
  BOR stable disease: 80.0%
Advanced solid tumors; all patients
  Complete response or partial response: No patients in the study had a complete response or partial response
Advanced solid tumors; patients with baseline and post-baseline tumor measurements, both doses
  Best overall response of stable disease: 8 of 11
